Test [1] in a line: Selectivity index, ratio of IC50 for Vero cells to MIC of Mycobacterium tuberculosis H37Rv. Type of test: functional.
Test [2] relates to Mycobacterium tuberculosis. The experiment in a line: Antimicrobial activity against Mycobacterial tuberculosis ATCC 27294 at […]. Type of test: functional.
The subject of the next test is Escherichia coli. The experiment in a line: Antimicrobial activity against Escherichia coli ATCC 25922. Type of test: functional.
Another test deals with Staphylococcus aureus. The experiment in a line: Antimicrobial activity against Staphylococcus aureus ATCC 25923. Type of test: functional.
The next test relates to Vero. As to the kind of experiment: Cytotoxicity against Vero cells. The test is classed as cell-based. Conditions: Chlorocebus sabaeus. Summed up: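 IC50 was measured in VERO mammalian cells, and only for compounds that met the M. tuberculosis MIC cutoff for follow-up. A selectivity index was then calculated as the VERO IC50 divided by the Mtb MIC.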

In brackets after ≈: the same amount, converted by molar mass.

In the case of `COc1ccc(Cn2cnc3c(-c4ccco4)ncnc32)cc1`, in test [1], the Ratio is over 40 µg/mL.

As for `COc1ccc(Cn2cnc3c(-c4ccco4)nc(N(C)C)nc32)cc1`, the inhibition at […] in test [2] was 34%.

In test [2], `COc1ccc(Cn2cnc3c(-c4ccco4)nc(Oc4ccccc4)nc32)cc1` returned an inhibition at […] of 72%.

As to `COc1ccc(Cn2cnc3c(-c4ccco4)nc(Cl)nc32)cc1`, the MIC in the test with Escherichia coli and in the test with Staphylococcus aureus was over 32 µg/mL each time. In addition, the Ratio in test [1] was over 26 µg/mL.

On to `COc1ccc(Cn2cnc3c(-c4ccco4)nc(SC)nc32)cc1`, for which the Ratio in test [1] came to 3.9 µg/mL. Moreover, the half-maximal inhibitory concentration (IC50) with Vero was found to be 3.05 µg/mL (≈ 8.65 µM).

One may read the inhibition as the drop in the measured response relative to a control, in per cent. Usually MIC stands for the lowest concentration found to suppress growth. Read a high MIC as a need for much substance. As usually defined, the IC50 is the midpoint of a concentration-inhibition curve. A higher IC50 goes with weaker potency.

For the origin of these results see ChEMBL document CHEMBL1139826, “Synthesis, biological activity, and SAR of antimycobacterial 2- and 8-substituted 6-(2-furyl)-9-(p-methoxybenzyl)purines” (Bioorg Med Chem, 2007).
